Reference: ChEMBL document CHEMBL4680345, “Thioether-linked dihydropyrrol-2-one analogues as PqsR antagonists against antibiotic resistant Pseudomonas aeruginosa” (Bioorg Med Chem, 2021)
Activity calls are given as the source filed them. The rule behind the calls is not given here.

Columns and labels:
[1] = system: Pseudomonas aeruginosa PAO1; assay: Inhibition of PqsR in Pseudomonas aeruginosa PAO1 harboring GFP fused pqsA at 125 ug/ml measured every 15 mins for 6 to 8 hrs by reporter assay relative to control; settings: dose 125.0 µg/ml, time 6-8 hrs
In short: (§1)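 PAO1 carrying PqsR-regulated pqsA promoter–gfp fusion; overnight culture in Mueller Hinton broth exposed to serially diluted compounds (40 mM DMSO stocks, diluted in medium) at 37 °C with intermittent shaking. GFP fluorescence and OD600 read every 15 min for at least 6–8 h; fluorescence normalised to OD600. Negative control: medium with 1.25% DMSO. Run in triplicate.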

[2] = Inhibition of PqsR in Pseudomonas aeruginosa PAO1 harboring GFP fused pqsA measured every 15 mins for 6 to 8 hrs by reporter assay; in short: as §1
Pseudomonas aeruginosa [3] = assay: Antibiofilm activity against Pseudomonas aeruginosa ATCC 25619 assessed as decrease in bacterial co-aggregation at 150 to 400 uM measured after 24 hrs by phase contrast microscopic analysis; assay type: functional, organism-based; settings: dose 150-400 µM
In short: (§2)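 Overnight TSB cultures resuspended to OD600 0.1 ± 0.02 in TSB. Biofilms grown 24 h at 37 °C, 100 rpm with compound at 250 µM or DMSO control. Washed twice with PBS to remove loosely adhered cells. Imaged by phase contrast microscopy to assess biofilm morphology and aggregation.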

Pseudomonas aeruginosa [4] = assay: Antibiofilm activity against Pseudomonas aeruginosa ATCC 25619 assessed as reduction in biomass at 250 to 400 uM measured after 48 hrs by crystal violet staining based assay relative to control; assay type: functional; settings: dose 250-400 µM
In short: (§3)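 Biofilms started from TSB-grown cultures at OD600 0.1 ± 0.02 with compound (250 and 400 µM) or DMSO control. Incubated 48 h at 37 °C, 100 rpm, then washed with PBS. Stained with 0.1% (w/v) crystal violet for 1 h at 37 °C, 150 rpm, washed three times and dried. Dye dissolved in 80% ethanol and read at OD550. Biomass expressed as % decrease versus DMSO control, set at 100%.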

Pseudomonas aeruginosa [5] = assay: Antibiofilm activity against Pseudomonas aeruginosa PAO1 assessed as decrease in bacterial co-aggregation at 150 to 400 uM measured […] by microscopic analysis (reference value: 26 %); assay type: functional; design: scale not given: the % may be the effect or the level left; settings: dose 150-400 µM
Pseudomonas aeruginosa [6] = assay: Antibiofilm activity against Pseudomonas aeruginosa ATCC 25619 assessed as decrease in bacterial co-aggregation at 150 to 400 uM measured […] by microscopic analysis (reference value: 23 %); assay type: functional; design: scale not given: the % may be the effect or the level left; settings: dose 150-400 µM
Pseudomonas aeruginosa [7] = assay: Antibiofilm activity against Pseudomonas aeruginosa PAO1 assessed as reduction in biomass at 250 to 400 uM measured after 48 hrs by crystal violet staining based assay relative to control; assay type: functional; settings: dose 250-400 µM; in short: as §3
Pseudomonas aeruginosa [8] = assay: Antibiofilm activity against Pseudomonas aeruginosa PAO1 assessed as decrease in bacterial co-aggregation at 150 to 400 uM measured after 24 hrs by phase contrast microscopic analysis; assay type: functional, organism-based; settings: dose 150-400 µM; in short: as §2
[9] = Inhibition of planktonic growth of Pseudomonas aeruginosa PAO1 up to 125 ug/ml incubated for 24 hrs; settings: dose <=125 µg/ml
In short: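 PAO1 at 5×10^5 CFU/mL in MHB. Compound added from 10 mg/mL DMSO stock, up to 125 µg/mL final. Incubated 24 h at 37 °C with intermittent agitation, OD600 read every 15 min. DMSO (1.25%) as control. One experiment per compound with three technical replicates.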

SMILES	inhibition [1]	other results
O=C1C=C(c2ccc(Cl)cc2)/C(=C/Sc2ccccn2)N1	18%	
O=C1C=C(c2ccccc2F)/C(=C/Sc2ccccc2)N1	42%	
O=C1C=C(c2ccc(Br)cc2)/C(=C/Sc2ccccn2)N1	20%	
O=C1C=C(c2ccc(F)cc2)/C(=C/Sc2ccccc2)N1	45%	
O=C1C=C(c2ccccc2)/C(=C/Sc2ccc(Cl)cc2)N1	43%	
CCCS/C=C1\NC(=O)C=C1c1ccc(Br)cc1	62%	IC50 [2]: 100 µM; Activity (Pseudomonas aeruginosa [3]): Active; inhibition (INH) (Pseudomonas aeruginosa [4]): 20%; Activity (Pseudomonas aeruginosa [5]): 13%; Activity (Pseudomonas aeruginosa [6]): 11%; inhibition (INH) (Pseudomonas aeruginosa [7]): 20%; Activity (Pseudomonas aeruginosa [8]): Active; growth inhibition (GI) [9]: Non-Toxic
O=C1C=C(c2ccccc2)/C(=C/Sc2ccccc2)N1	52%	
CCCS/C=C1\NC(=O)C=C1c1ccccc1F	7%	
O=C1C=C(c2cccc(F)c2)/C(=C/Sc2ccccn2)N1	47%	
CCCS/C=C1\NC(=O)C=C1c1ccccc1	20%	
O=C1C=C(c2ccccc2F)/C(=C/Sc2ccc(Cl)cc2)N1	55%	
O=C1C=C(c2ccccc2F)/C(=C/Sc2ccccn2)N1	40%	
CCCS/C=C1\NC(=O)C=C1c1ccc(Cl)cc1	59%	IC50 [2]: 90 µM
O=C1C=C(c2ccc(Cl)cc2)/C(=C/Sc2ccccc2)N1	45%	
O=C1C=C(c2ccc(Cl)cc2)/C(=C/Sc2ccc(Cl)cc2)N1	36%	
O=C1C=C(c2ccc(Br)cc2)/C(=C/Sc2ccc(Cl)cc2)N1	33%	
O=C1C=C(c2ccc(Br)cc2)/C(=C/Sc2ccccc2)N1	52%	
O=C1C=C(c2ccc(F)cc2)/C(=C/Sc2ccc(Cl)cc2)N1	46%	
O=C1C=C(c2ccccc2)/C(=C/Sc2ccccn2)N1	53%	
O=C1C=C(c2ccc(F)cc2)/C(=C/Sc2ccccn2)N1	63%	IC50 [2]: 32 µM; Activity (Pseudomonas aeruginosa [3]): Active; inhibition (INH) (Pseudomonas aeruginosa [4]): 20%; Activity (Pseudomonas aeruginosa [5]): 13%; Activity (Pseudomonas aeruginosa [6]): 11%; inhibition (INH) (Pseudomonas aeruginosa [7]): 20%; Activity (Pseudomonas aeruginosa [8]): Active; growth inhibition (GI) [9]: Non-Toxic
